Laboratory results from ChEMBL document CHEMBL3414565, “Discovery of novel AHLs as potent antiproliferative agents” (Eur J Med Chem, 2015).

What was measured:
MCF7 [1] = test: Induction of apoptosis in human MCF7 cells assessed as necrotic cells at 8 uM after 24 hrs by annexin V-FITC/propidium iodide staining-based flow cytometry (reference value: 6.2%); assay type: functional
How it was run: (§1)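 MCF-7 cells were plated at 5.0 × 10^6 cells/mL and held 12 or 24 h at 37 °C. Exponentially growing cells then received complete medium (blank) or compound at 0, 2, 4 or 8 for 12 or 24 h. Harvested cells were stained with Annexin V-FITC/PI and analysed by flow cytometry. Quadrants were scored as live, early apoptotic (annexin+/PI−), late apoptotic (double positive) and damaged (PI+ only).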

MCF7 [2] = test: Induction of apoptosis in human MCF7 cells assessed as late apoptotic cells at 2 uM after 24 hrs by annexin V-FITC/propidium iodide staining-based flow cytometry (reference value: 2.1%); assay type: functional; how it was run: as §1
MCF7 [3] = test: Cell cycle arrest in human MCF7 cells assessed as accumulation at G2/M phase at 2 to 8 uM by propidium iodide staining-based flow cytometry; assay type: functional; details: TDE = time-dependent effect
MCF7 [4] = test: Cell cycle arrest in human MCF7 cells assessed as accumulation at S phase at 2 uM after 12 hrs by propidium iodide staining-based flow cytometry (reference value: 26.65%); assay type: functional
MCF7 [5] = test: Cytotoxicity against human MCF7 cells after 72 hrs by MTT assay; assay type: functional, cell-based; details: MCF7, 72 h
How it was run: (§2)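 Cells were grown in RPMI1640 and seeded at 5 × 10^3 cells/well, then left 24 h at 37 °C. Medium was replaced with fresh medium holding a range of compound concentrations, from 10 mM DMSO stocks with final DMSO at most 0.1%. Exposure lasted 72 h. MTT (5 mg/mL) was added for 4 h at 37 °C, formazan was dissolved in DMSO and A570 was read. IC50 came from dose-response curves as mean ± SD of three independent experiments.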

MCF7 [6] = test: Induction of apoptosis in human MCF7 cells assessed as viable cells at 4 uM after 24 hrs by annexin V-FITC/propidium iodide staining-based flow cytometry (reference value: 87.1%); assay type: functional; details: MCF7, 24 h, read-out: Activity; how it was run: as §1
MCF7 [7] = test: Cell cycle arrest in human MCF7 cells assessed as accumulation at S phase at 8 uM after 24 hrs by propidium iodide staining-based flow cytometry (reference value: 40.08%); assay type: functional
MCF7 [8] = test: Cell cycle arrest in human MCF7 cells assessed as accumulation at G2/M phase at 8 uM after 24 hrs by propidium iodide staining-based flow cytometry (reference value: 16.27%); assay type: functional
MCF7 [9] = test: Induction of apoptosis in human MCF7 cells assessed as necrotic cells at 4 uM after 24 hrs by annexin V-FITC/propidium iodide staining-based flow cytometry (reference value: 6.2%); assay type: functional; how it was run: as §1
MCF7 [10] = test: Induction of apoptosis in human MCF7 cells assessed as late apoptotic cells at 4 uM after 24 hrs by annexin V-FITC/propidium iodide staining-based flow cytometry (reference value: 2.1%); assay type: functional; how it was run: as §1
HEK293 = test: Cytotoxicity against human HEK293 cells after 72 hrs by MTT assay; assay type: cell-based; details: HEK293, 72 h
MCF7 [11] = test: Induction of apoptosis in human MCF7 cells assessed as early apoptotic cells at 4 uM after 12 hrs by annexin V-FITC/propidium iodide staining-based flow cytometry (reference value: 7.2%); assay type: functional; how it was run: as §1
MCF7 [12] = test: Cell cycle arrest in human MCF7 cells assessed as accumulation at G2/M phase at 2 uM after 24 hrs by propidium iodide staining-based flow cytometry (reference value: 16.27%); assay type: functional
MCF7 [13] = test: Induction of apoptosis in human MCF7 cells assessed as viable cells at 8 uM after 24 hrs by annexin V-FITC/propidium iodide staining-based flow cytometry (reference value: 87.1%); assay type: functional; details: MCF7, 24 h, read-out: Activity
MCF7 [14] = test: Induction of apoptosis in human MCF7 cells at 2 to 8 uM by annexin V-FITC/propidium iodide staining-based flow cytometry; assay type: functional, cell-based; details: TDE = time-dependent effect
MCF7 [15] = test: Cell cycle arrest in human MCF7 cells assessed as accumulation at G2/M phase at 4 uM after 12 hrs by propidium iodide staining-based flow cytometry (reference value: 16.53%); assay type: functional
MCF7 [16] = test: Induction of apoptosis in human MCF7 cells assessed as late apoptotic cells at 2 uM after 12 hrs by annexin V-FITC/propidium iodide staining-based flow cytometry (reference value: 2.7%); assay type: functional; how it was run: as §1
MGC-803 = test: Cytotoxicity against human MGC803 cells after 72 hrs by MTT assay; assay type: functional, cell-based; details: MGC-803, 72 h; how it was run: as §2
MCF7 [17] = test: Induction of apoptosis in human MCF7 cells assessed as necrotic cells at 2 uM after 12 hrs by annexin V-FITC/propidium iodide staining-based flow cytometry (reference value: 4.7%); assay type: functional; how it was run: as §1
MCF7 [18] = test: Cell cycle arrest in human MCF7 cells assessed as accumulation at G2/M phase at 2 uM after 12 hrs by propidium iodide staining-based flow cytometry (reference value: 16.53%); assay type: functional
MCF7 [19] = test: Induction of apoptosis in human MCF7 cells assessed as necrotic cells at 2 uM after 24 hrs by annexin V-FITC/propidium iodide staining-based flow cytometry (reference value: 6.2%); assay type: functional; how it was run: as §1
MCF7 [20] = test: Cell cycle arrest in human MCF7 cells assessed as accumulation at S phase at 8 uM after 12 hrs by propidium iodide staining-based flow cytometry (reference value: 26.65%); assay type: functional
MCF7 [21] = test: Induction of apoptosis in human MCF7 cells assessed as viable cells at 2 uM after 24 hrs by annexin V-FITC/propidium iodide staining-based flow cytometry (reference value: 87.1%); assay type: functional; details: MCF7, 24 h, read-out: Activity; how it was run: as §1
SMMC-7721 = test: Cytotoxicity against human SMMC7721 cells after 72 hrs by MTT assay; assay type: functional, cell-based; details: SMMC-7721, 72 h; how it was run: as §2
MCF7 [22] = test: Induction of apoptosis in human MCF7 cells assessed as early apoptotic cells at 2 uM after 12 hrs by annexin V-FITC/propidium iodide staining-based flow cytometry (reference value: 7.2%); assay type: functional; how it was run: as §1
MCF7 [23] = test: Cell cycle arrest in human MCF7 cells assessed as accumulation at G1/G0 phase at 2 uM after 12 hrs by propidium iodide staining-based flow cytometry (reference value: 60.51%); assay type: functional
MCF7 [24] = test: Induction of apoptosis in human MCF7 cells assessed as late apoptotic cells at 4 uM after 12 hrs by annexin V-FITC/propidium iodide staining-based flow cytometry (reference value: 2.7%); assay type: functional; how it was run: as §1
MCF7 [25] = test: Induction of apoptosis in human MCF7 cells assessed as late apoptotic cells at 8 uM after 24 hrs by annexin V-FITC/propidium iodide staining-based flow cytometry (reference value: 2.1%); assay type: functional; how it was run: as §1
MCF7 [26] = test: Induction of apoptosis in human MCF7 cells assessed as early apoptotic cells at 4 uM after 24 hrs by annexin V-FITC/propidium iodide staining-based flow cytometry (reference value: 4.5%); assay type: functional; how it was run: as §1
MCF7 [27] = test: Induction of apoptosis in human MCF7 cells assessed as early apoptotic cells at 8 uM after 12 hrs by annexin V-FITC/propidium iodide staining-based flow cytometry (reference value: 7.2%); assay type: functional; how it was run: as §1
MCF7 [28] = test: Cell cycle arrest in human MCF7 cells assessed as accumulation at G1/G0 phase at 4 uM after 24 hrs by propidium iodide staining-based flow cytometry (reference value: 46.77%); assay type: functional
[29] = Cytotoxicity against human EC9706 cells after 72 hrs by MTT assay; assay type: functional, cell-based; details: EC9706, 72 h; how it was run: as §2
MCF7 [30] = test: Induction of apoptosis in human MCF7 cells assessed as viable cells at 8 uM after 12 hrs by annexin V-FITC/propidium iodide staining-based flow cytometry (reference value: 85.4%); assay type: functional; details: MCF7, 12 h, read-out: Activity; how it was run: as §1

O=C(CSC(=S)N[C@H]1CCOC1=O)Nc1ccc(C(=O)/C=C/c2ccccc2Cl)cc1
Activity (MCF7 [1]): 4.8%
Activity (MCF7 [2]): 2.1%
Activity (MCF7 [3]): tde
Activity (MCF7 [4]): 23.92%
IC50 (MCF7 [5]): 5.57 µM
viability at 4 µM (MCF7 [6]): 69.3%
Activity (MCF7 [7]): 33.39%
Activity (MCF7 [8]): 63.06%
Activity (MCF7 [9]): 4.1%
Activity (MCF7 [10]): 3%
IC50 (HEK293): 21.1 µM
Activity (MCF7 [11]): 14.7%
Activity (MCF7 [12]): 26.69%
viability at 8 µM (MCF7 [13]): 46%
Activity (MCF7 [14]): tde
Activity (MCF7 [15]): 20.51%
Activity (MCF7 [16]): 1.7%
IC50 (MGC-803): 12.3 µM
Activity (MCF7 [17]): 4.9%
Activity (MCF7 [18]): 18.26%
Activity (MCF7 [19]): 5.7%
Activity (MCF7 [20]): 25.84%
viability at 2 µM (MCF7 [21]): 75.8%
IC50 (SMMC-7721): 20.4 µM
Activity (MCF7 [22]): 11.4%
Activity (MCF7 [23]): 67.5%
Activity (MCF7 [24]): 1.7%
Activity (MCF7 [25]): 6.1%
Activity (MCF7 [26]): 23.6%
Activity (MCF7 [27]): 19%
Activity (MCF7 [28]): 39.43%
IC50 [29]: 34.1 µM
viability at 8 µM (MCF7 [30]): 75.9%
